Published values of several laboratories.
Target: Histamine H1 receptor (HRH1, Homo sapiens, UniProt P35367)

CCN(Cc1ccccc1C(F)(F)F)C(=O)C1CCN(S(=O)(=O)c2ccc3[nH]ncc3c2)CC1 — inhibition (ligand displacement; radioligand; 10 µM): 26%
C[C@H](NC(=O)Nc1cc2[nH]ncc2c(CO)n1)c1ccccn1 — inhibition (cell-free assay; 10 µM): 4.18%
CN1CCC(C2c3ccccc3C=Cc3ccccc32)CC1 — koff (binding): 0.00035 s⁻¹
CN1CCN(CCCOc2ccc(=O)n(-c3ccc(Cl)c(Cl)c3)n2)CC1 — inhibition (ligand displacement; 1 µM): 40.7%
CCN(CC)c1ccc(C2Nc3ccc(C(=O)c4ccccc4)cc3NC3=C2C(=O)CC(C)(C)C3)cc1 (centres unmarked) — inhibition (ligand displacement; radioligand; 10 µM): 40%
COc1ccc(-n2nc(OCCCN3CCCCC3)ccc2=O)cc1 — inhibition (ligand displacement; 1 µM): 16.7%
O=C1N=C(N2CCCCN2)S/C1=C\c1ccc(F)cc1O — inhibition (ligand displacement; radioligand; 10 µM): < 10%
CN1CCC(=C2c3ccccc3CCc3cccnc32)CC1 — koff (binding): 0.000147 s⁻¹
Ic1cccc2cnccc12 — inhibition (ligand displacement; radioligand; 10 µM): 0%
CCCNc1nc2ccccc2n1Cc1ccc(Cl)cc1 — inhibition (ligand displacement; 10 µM): 97.8%
CC(C)(C)OC(=O)N1CCCC1CNC1CCC(c2cc(F)ccc2F)(S(=O)(=O)c2ccc(Cl)cc2)CC1 (centres unmarked) — inhibition (cell-free assay; 10 µM): 25.6%
CN(C)CCOC1c2ccccc2CCc2ccccc21 — kon (binding): 1.1e+06 M⁻¹ s⁻¹
Oc1cccc(Nc2nc(-c3ccc(F)cc3F)cs2)c1 — inhibition (cell-free assay; 10 µM): -19.9%
CN(C)CCOC1c2ccccc2C=Cc2ccccc21 — kon (binding): 833000 M⁻¹ s⁻¹
O=C(c1ccc(F)cc1)N(Cc1ccccc1)C1CCCCC1 — inhibition (cell-free assay; 10 µM): 23%
N#Cc1cc(Cn2c(N3CCCC3)nc3ccccc32)ccc1F — inhibition (ligand displacement; 10 µM): 73%
CN1CCN(C2c3ccccc3CCc3ccccc32)CC1 — koff (binding): 0.002 s⁻¹
